In data set [1] the test system is Trypanosoma cruzi. Description: Antimicrobial activity against blood stream form of Trypanosoma cruzi RA assessed as growth inhibition at 1 to 70 ug/ml after 24 hrs by Neubauer chamber counting analysis. Type of data set: functional, organism-based. In short, it runs like this: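 RA-strain bloodstream trypomastigotes were enriched from infected-mouse blood at peak parasitemia. They were used at 1.5 x 10^6/mL in RPMI 1640 with 10% FCS. Parasites were exposed for 24 h at 37 °C in 5% CO2 to 0–70 ug/mL compound from 40 mM DMSO stocks (final DMSO <0.5%). 0.5% DMSO served as negative control. Surviving parasites were counted by Neubauer chamber. Three independent experiments, each in triplicate.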

Data set [2] is described as follows: Octanol-water partition coefficient, log P of the compound by RP-HPLC analysis. Type of data set: physicochemical. In short, it runs like this: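 RP-HPLC lipophilicity: isocratic buffer pH 5.5–MeOH, 30–75% MeOH in 5% steps. Three injections per compound and five per standard at each ratio. log k' = log(tR − t0)/t0 was computed from retention times.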
Data set [3] in a line: Stability of the compound in buffer at 37 degC at pH 6.8 after 3 hrs in presence of pancreatin. The note with it: pH 6.8, 3 h. Type of data set: ADME. The procedure, abridged: (§1)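 Compounds came from DMSO stocks of 1.0 x 10^-4 mol/mL. They were incubated at 37 °C in buffer pH 1.2 or SGF (pepsin) for 1 h, and in buffer pH 6.8 or SIF (pancreatin) for 3 h. Samples were analysed by micellar LC. Percent degradation was reported; kinetics were treated as pseudo-first-order.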

A short description of data set [4]: Intrinsic solubility of the compound in standard phosphate buffer at pH 6.8 at 25 degC after 24 hrs by shake-flask method. Type of data set: physicochemical. The note with it: read-out: Intrinsic_solubility. The procedure, abridged: (§2)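 Shake-flask intrinsic solubility: solid compound was added to phosphate buffer until excess remained undissolved. The thermostated saturated solution was shaken for 24 h to reach equilibrium, at 25 °C and at 37 °C.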

Data set [5] deals with Trypanosoma cruzi. The data set is described as follows: Antimicrobial activity against Trypanosoma cruzi RA amastigotes infected in African green monkey Vero cells assessed as growth inhibition at 1 ug/ml after 72 hrs by Giemsa staining-based light microscopy. Type of data set: functional, organism-based. In short, it runs like this: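 RA-strain bloodstream trypomastigotes infected irradiated Vero cells (2000 rads) on coverslips at a 5:1 parasite:cell ratio for 24 h. Cells were washed, then exposed to 1 ug/mL compound for 72 h at 37 °C in 5% CO2. Coverslips were fixed in methanol and Giemsa-stained. Infected cells were scored by light microscopy against untreated infected cultures.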

A short description of data set [6]: Stability of the compound in 0.1 M SDS-0.01 M 7.5% (v/v) 1-propanol-NaH2PO4/H3PO4 assessed as compound recovery at 7.5 x 10^-9 mol/ml by micellar liquid chromatography. Type of data set: physicochemical. The procedure, abridged:
(§3)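 Recovery: N1-acyl compounds were spiked at 7.5 x 10^-9, 6 x 10^-8 and 3.5 x 10^-7 mol/mL (ten replicates each) into pH 1.2 and 6.8 buffers, SGF and SIF. Analysis used MLC with 0.1 M SDS–7.5% 1-propanol–0.01 M NaH2PO4/H3PO4 pH 3.0, at 1 mL/min, 25 °C and 276 nm. Recovery was calculated against working standards.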

The nature of data set [7]: Stability of the compound in buffer at 37 degC at pH 1.2 after 1 hr in presence of pepsin. Type of data set: ADME. The following applies: isolated protein, pH 1.2, 1 h. In short, it runs like this:
as §1

Data set [8] is described as follows: Drug degradation in 30% H2O2 assessed as allopurinol formation. Type of data set: physicochemical.
Data set [9] in a line: Stability of the compound in 0.1 M SDS-0.01 M 7.5% (v/v) 1-propanol-NaH2PO4/H3PO4 assessed as compound recovery at 6 x 10^-8 mol/ml by micellar liquid chromatography. Type of data set: physicochemical. In short, it runs like this:
as §3

A further data set concerns Plasma. Description: Metabolic stability of the compound in human plasma. Type of data set: ADME, cell-free. The procedure, abridged:
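Stability in human plasma was followed by micellar LC, with allopurinol tracked as product. Pseudo-first-order kinetics gave t1/2 or kobs.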

The nature of data set [10]: Stability of the compound in simulated intestinal fluid assessed as retention time by micellar liquid chromatography. The following applies: simulated gi fluid. Type of data set: physicochemical.
Data set [11] is described as follows: Stability of the compound in 0.1 M SDS-0.01 M 7.5% (v/v) 1-propanol-NaH2PO4/H3PO4 assessed as compound recovery at 3.5 x 10^-7 mol/ml by micellar liquid chromatography. Type of data set: physicochemical. The procedure, abridged:
as §3

Data set [12] is described as follows: Stability of the compound in simulated intestinal fluid at 37 degC after 3 hrs. Type of data set: physicochemical. The note with it: simulated gi fluid. The procedure, abridged: as §1
Data set [13] can be described thus: Intrinsic solubility of the compound in standard phosphate buffer at pH 6.8 at 37 degC after 24 hrs by shake-flask method. Type of data set: physicochemical. The following applies: read-out: Intrinsic_solubility. The procedure, abridged:
as §2

Data set [14] can be described thus: Stability of the compound in simulated gastric fluid at 37 degC after 1 hr. Type of data set: physicochemical. The note with it: simulated gi fluid. The procedure, abridged:
as §1

Here are results for one compound from ChEMBL document CHEMBL2434933, “Synthesis, physicochemical properties of allopurinol derivatives and their biological activity against Trypanosoma cruzi” (Eur J Med Chem, 2013).

Converted amounts (≈) assume the structure as drawn. The source made the active and inactive calls. The rule behind the calls is not given here.

Regarding `Cc1nc(O)c2c[nH]nc2n1`, in the data set with Trypanosoma cruzi [1], the “growth inhibition (GI)” value is “inactive”. Further, in [2], the logP (as a rule, the decadic logarithm of the partition coefficient of the neutral form, usually between octanol and water) was -0.05. In addition, the Stability result in data set [3] is reported as “Stable”; in [7], “Stable”; in data set [8], “Stable”; in the data set with Plasma, 100%; in [12] it was “Stable”; in data set [14], “Stable”. Also, the solubility thermodynamic at 24 h was determined as 1480 µg/mL (≈ 9.86 mM) in data set [4] and 2020 µg/mL (≈ 13.5 mM) in data set [13]. Also, the “growth inhibition (GI)” value in the data set with Trypanosoma cruzi [5] is “Active”. The Drug recovery in [6] was found to be 98.57%; in data set [9], 102.72%; in data set [11], 102.77%. Moreover, the Retention_time in data set [10] is 3 min.
